Entries after “also recorded” stand apart in the source; their conditions may differ. Read-outs that look alike come from different tables or passages of the source.
Tests used:
CMV AD169 = assay: Anti-CMV activity in WS1 cell cultures; assay type: cell-based, Human cytomegalovirus; settings: human fibroblast WS1 cell line infected with CMV AD169, 5 days, n=3
[1] = Viability assay in WS1 cell cultures; assay type: cell-based, human; settings: human, WS1 cells
[2] = Viability assay in MT-4 cell cultures; assay type: cell-based, Human; settings: human, MT-4 cells
CMV (AD169) = assay: Anti-CMV activity in HIV-1/CMV coinfected human tissues ex vivo; assay type: cell-based, Human cytomegalovirus; settings: for inhibition of number of CMV DNA copies/μL: HIV-1/CMV-coinfected human lymphoid tissue, 10 μM, 15 days
How it was run: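 Human tonsil tissue blocks (2-3 mm) cultured on collagen sponge at the air-liquid interface in RPMI 1640 with 15% FBS. Blocks pretreated with test compound (10 μM) 12 h before simultaneous infection with HIV-1 X4LAI.04 and CMV AD169 stocks. Medium changed every 3 days; 15 days at 37°C. CMV DNA in culture medium measured by real-time PCR, as percent of untreated control. Means ± SEM, 3 or 6 donors.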

MT-4 cells [3] = settings: cited from earlier work
HIV-1 (X4LAI.04) = assay: Anti-HIV-1 activity in HIV-1/CMV coinfected human tissues ex vivo; assay type: cell-based; settings: for inhibition of HIV-1 replication by controls: coinfected tissues, control drugs, concentration not given, n=3; for inhibition of cumulative production of p24gag: HIV-1/CMV-coinfected human lymphoid tissue, 10 μM, 15 days
How it was run: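 Tonsillar tissue blocks (2-3 mm) kept on collagen sponge at the air-liquid interface, RPMI 1640 with 15% FBS. Pretreated with test compound at 10 μM 12 h before coinoculation with HIV-1 X4LAI.04 and CMV AD169. Medium changed every 3 days; cultured 15 days at 37°C. p24gag in medium measured by Luminex bead assay, as percent of untreated control. Means ± SEM, 3 or 6 donors.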

CMV = settings: cited from earlier work
MT-4 cells [4] = assay: Viability assay in MT-4 cell cultures; assay type: cell-based, Human
WS1 cells = assay: Viability assay in WS1 cell cultures; assay type: cell-based, human; settings: read-out: Cytotoxicity CC50; WS1 cell line, MTT, three days
[5] = tested on: esterase from porcine liver; assay: Hydrolysis of the compounds by esterase from porcine liver; settings: Tris-HCl buffer pH 8.2, 37 °C
HIV-1 X4LAI.04 = assay: Anti HIV-1 activity in human tonsillar tissue ex vivo; assay type: cell-based; settings: 12 days
[6] = tested on: esterase from porcine liver
[7] = 1 nM (first of five concentrations ranging from 1 nM to 10 μM)
[8] = 10 μM (fifth of five concentrations ranging from 1 nM to 10 μM)
[9] = fourth of five concentrations ranging from 1 nM to 10 μM
[10] = second of five concentrations ranging from 1 nM to 10 μM
[11] = third of five concentrations ranging from 1 nM to 10 μM

In the case of `O=C(O)Cn1c(=O)ccn(CCCOc2ccc(Br)cc2)c1=O` [2a, [3-[3-(4-bromophenoxy)propyl]-2,6-dioxo-3,6-dihydropyrimidin-1(2H)-yl]acetic acid], the “Antiviral activity EC50 ± SD” value (CMV AD169) is reported as “inactive” and the CC50 at 3 days [1] is reported as 965 µM.

`O=C(O)Cn1c(=O)ccn(CCCCCOc2ccc(Br)cc2)c1=O` [2b, [3-[5-(4-bromophenoxy)pentyl]-2,6-dioxo-3,6-dihydropyrimidin-1(2H)-yl]acetic acid] gave a CC50 at 3 days [1] of 749 µM.

For `O=C(O)Cn1c(=O)ccn(CCCCCCOc2ccc(Br)cc2)c1=O` [2c, [3-[6-(4-bromophenoxy)hexyl]-2,6-dioxo-3,6-dihydropyrimidin-1(2H)-yl]acetic acid], the CC50 at 3 days [2] was over 100 µM, the “inhibition of CMV by control compounds” value (CMV (AD169); coinfected tissues, control compounds, concentration not given, n=3) was 68.6 ± 11.3% and the CC50 at 3 days [1] was 724 µM.

For `O=C(O)Cn1c(=O)ccn(CCCCCCCCOc2ccc(Br)cc2)c1=O` [2d, [3-[8-(4-bromophenoxy)octyl]-2,6-dioxo-3,6-dihydropyrimidin-1(2H)-yl]acetic acid], the CC50 at 3 days [1] was 90.5 µM.

With `O=C(O)Cn1c(=O)ccn(CCCCCCCCCCOc2ccc(Br)cc2)c1=O` [2e, [3-[10-(4-bromophenoxy)decyl]-2,6-dioxo-3,6-dihydropyrimidin-1(2H)-yl]acetic acid] the “Antiviral activity EC50 ± SD” value (CMV AD169) was “inactive” and the CC50 at 3 days [1] was 164 µM.

With `O=C(O)Cn1c(=O)ccn(CCCCCCCCCCCCOc2ccc(Br)cc2)c1=O` [2f, [3-[12-(4-bromophenoxy)dodecyl]-2,6-dioxo-3,6-dihydropyrimidin-1(2H)-yl]acetic acid] the “Antiviral activity EC50 ± SD” value (CMV AD169) was “inactive” and the CC50 at 3 days [1] was 22 µM.

For `Nc1ccn([C@@H]2CS[C@H](CO)O2)c(=O)n1` [3TC, (−)-L-2′,3′-dideoxy-3′-thiacytidine], the CC50 (MT-4 cells [3]) is given as over 100 µM, the “inhibition of HIV-1 replication by controls” value (HIV-1 (X4LAI.04)) is given as 99.7 ± 0.2% and the “effect on CMV replication / anti CMV activity” value (CMV) is given as “no effect on CMV replication”.

With `Cc1cn([C@H]2C[C@H](N=[N+]=[N-])[C@@H](COC(=O)Cn3c(=O)ccn(CCCOc4ccc(Br)cc4)c3=O)O2)c(=O)[nH]c1=O` [3a, (3'-azido-3'-deoxytimidine)-2-(3-((4-bromophenoxy)propyl)-2,6-dioxo-2,3-dihydropyrimidin-1(6H)-yl)acetate] the CC50 (MT-4 cells [4]) was 82.1 µM and the CC50 (WS1 cells) was 347 µM.

With `Cc1cn([C@H]2C[C@H](N=[N+]=[N-])[C@@H](COC(=O)Cn3c(=O)ccn(CCCCCOc4ccc(Br)cc4)c3=O)O2)c(=O)[nH]c1=O` [3b, (3'-azido-3'-deoxytimidine)-2-(3-((4-bromophenoxy)pentyl)-2,6-dioxo-2,3-dihydropyrimidin-1(6H)-yl)acetate] the “T1/2 of hydrolysis by esterase” value [5] was 7 to 8 h, the CC50 (MT-4 cells [4]) was over 100 µM and the CC50 (WS1 cells) was 173 µM.

With `Cc1cn([C@H]2C[C@H](N=[N+]=[N-])[C@@H](COC(=O)Cn3c(=O)ccn(CCCCCCOc4ccc(Br)cc4)c3=O)O2)c(=O)[nH]c1=O` [3c, (3'-azido-3'-deoxytimidine)-2-(3-((4-bromophenoxy)hexyl)-2,6-dioxo-2,3-dihydropyrimidin-1(6H)-yl)acetate] the “inhibition of HIV-1 replication” value (HIV-1 X4LAI.04; [7]) was 0 ± 0.5%, the “inhibition of HIV-1 replication” value (HIV-1 X4LAI.04; [8]) was 96.2 ± 1.0% and the “inhibition of HIV-1 replication” value (HIV-1 X4LAI.04; [9]) was 76.5 ± 3.3%. For the same molecule, the “inhibition of HIV-1 replication” value (HIV-1 X4LAI.04; [10]) was 17.9 ± 8.2%, the “inhibition of HIV-1 replication” value (HIV-1 X4LAI.04; [11]) was 31.4 ± 7.7% and the “T1/2 of hydrolysis by esterase” value [5] was 7 to 8 h. The “inhibition of cumulative production of p24gag” value (HIV-1 (X4LAI.04)) was 97.2 ± 2.1%, the CC50 (MT-4 cells [4]) was over 100 µM and the “inhibition of number of CMV DNA copies/μL” value (CMV (AD169)) was 86.9 ± 3.3%. For the same molecule, the CC50 (WS1 cells) was 393 µM.

In the case of `Cc1cn([C@H]2C[C@H](N=[N+]=[N-])[C@@H](COC(=O)Cn3c(=O)ccn(CCCCCCCCOc4ccc(Br)cc4)c3=O)O2)c(=O)[nH]c1=O` [3d, (3'-azido-3'-deoxytimidine)-2-(3-((4-bromophenoxy)octyl)-2,6-dioxo-2,3-dihydropyrimidin-1(6H)-yl)acetate], the CC50 (MT-4 cells [4]) is reported as over 100 µM and the CC50 (WS1 cells) is reported as 600 µM.

Molecule `Cc1cn([C@H]2C[C@H](N=[N+]=[N-])[C@@H](COC(=O)Cn3c(=O)ccn(CCCCCCCCCCOc4ccc(Br)cc4)c3=O)O2)c(=O)[nH]c1=O` [3e, (3'-azido-3'-deoxytimidine)-2-(3-((4-bromophenoxy)decyl)-2,6-dioxo-2,3-dihydropyrimidin-1(6H)-yl)acetate] has a CC50 (MT-4 cells [4]) of over 100 µM and a CC50 (WS1 cells) of 182 µM.

For `Cc1cn([C@H]2C[C@H](N=[N+]=[N-])[C@@H](COC(=O)Cn3c(=O)ccn(CCCCCCCCCCCCOc4ccc(Br)cc4)c3=O)O2)c(=O)[nH]c1=O` [3f, (3'-azido-3'-deoxytimidine)-2-(3-((4-bromophenoxy)dodecyl)-2,6-dioxo-2,3-dihydropyrimidin-1(6H)-yl)acetate], the CC50 (MT-4 cells [4]) was over 100 µM and the CC50 (WS1 cells) was 253 µM.

In the case of `Nc1ccn([C@@H]2CS[C@H](COC(=O)Cn3c(=O)ccn(CCCCCCOc4ccc(Br)cc4)c3=O)O2)c(=O)n1` [4c, ((−)-L-2′,3′-dideoxy-3′-thiacytidine)-2-(3-((4-bromophenoxy)hexyl)-2,6-dioxo-2,3-dihydropyrimidin-1(6H)-yl)acetate], the “inhibition of HIV-1 replication” value (HIV-1 X4LAI.04; [7]) is reported as 0.6 ± 0.2%, the “inhibition of HIV-1 replication” value (HIV-1 X4LAI.04; [8]) is reported as 99.6 ± 0.1% and the “inhibition of HIV-1 replication” value (HIV-1 X4LAI.04; [9]) is reported as 88.6 ± 2.9%. For the same molecule, the “inhibition of HIV-1 replication” value (HIV-1 X4LAI.04; [10]) was 14.6 ± 6.5%, the “inhibition of HIV-1 replication” value (HIV-1 X4LAI.04; [11]) was 45.7 ± 3.7% and the “T1/2 of hydrolysis by esterase” value [5] was “about 24 hrs”. The “inhibition of cumulative production of p24gag” value (HIV-1 (X4LAI.04)) was 99.4 ± 0.4%, the CC50 (MT-4 cells [4]) was over 100 µM and the “inhibition of number of CMV DNA copies/μL” value (CMV (AD169)) was 78.7 ± 1.7%.

In the case of `Cc1cn([C@H]2C[C@H](N=[N+]=[N-])[C@@H](CO)O2)c(=O)[nH]c1=O` [AZT, 2',3'-dideoxy-3'-azidothymidine], the CC50 (MT-4 cells [3]) is listed as over 100 µM, the “inhibition of HIV-1 replication by controls” value (HIV-1 (X4LAI.04)) is listed as 97.0 ± 1.6% and the “effect on CMV replication / anti CMV activity” value (CMV) is listed as “does not have any anti CMV activity; also recorded: no effect on CMV replication”.

`Nc1nc(O)c2ncn(COC(CO)CO)c2n1` [GCV, ganciclovir, reference compound] gave a CC50 at 3 days [1] of 500 µM.

With `CC(=O)OC[C@H]1O[C@@H](n2cc(C)c(=O)[nH]c2=O)C[C@@H]1OC(C)=O` [Thymidine diacetate] the “hydrolysis totally completed after” value [6] was 5 to 6 h.
